What all share (assay type): functional, organism-based
The test system of experiment [1] is Mus musculus. The experiment in a line: Compound was evaluated for antitumor activity (T/C) in HT1376 carcinoma Xenograft, at a dosage 25 mg/kg on day 28. Further details: dose 25 mg/kg. In a few lines:
(§1)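 Nude mice carrying subcutaneous flank HT1376 fragments; treatment began once tumors were established and palpable, randomized into groups of 6 treated and 10 control mice. Dosing was ip as a suspension in 0.5% carboxymethylcellulose in 0.9% saline on days 0, 7, 14 and 21, at the MTD and two 2-fold dilutions. Tumors were measured on days 0-28. RTV = 100(mean volume at assessment)/(mean start volume); T/C = treated RTV/control RTV.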

Experiment [2] concerns Mus musculus. Briefly: Compound was evaluated for antitumor activity (RTV) in HT1376 carcinoma Xenograft, at a dosage 25 mg/kg on day 7. Further details: dose 25 mg/kg. In a few lines: (§2)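 HT1376 tumor fragments implanted subcutaneously in nude mice flanks; mice with established palpable tumors randomized into groups of 6 (controls 10). Compounds given intraperitoneally as suspensions in 0.5% carboxymethylcellulose in 0.9% saline, on days 0, 7, 14 and 21. Tumor dimensions on days 0, 7, 14, 21, 28. RTV = 100(mean tumor volume at assessment)/(mean start volume).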

Experiment [3] deals with Mus musculus. The experiment in a line: Compound was evaluated for antitumor activity (T/C) in HT1376 carcinoma Xenograft, at a dosage 12.5 mg/kg on day 28. Further details: dose 12.5 mg/kg. In a few lines:
(§3)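 Subcutaneous HT1376 xenografts in nude mice, 6 per treated group and 10 controls. Intraperitoneal dosing as suspensions in 0.5% carboxymethylcellulose/0.9% saline on days 0, 7, 14, 21; tumors measured weekly to day 28. T/C = RTV of treated group / RTV of untreated control group; significance by t-test at the 5% level.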

The test system of experiment [4] is Mus musculus. Briefly: Compound was evaluated for antitumor activity (RTV) in HT1376 carcinoma Xenograft, at a dosage 12.5 mg/kg on day 21. Further details: dose 12.5 mg/kg. In a few lines: as §2
Experiment [5] deals with Mus musculus. The experiment in a line: Compound was evaluated for antitumor activity (T/C) in PNX/109/TC carcinoma Xenograft, at a dosage 5 mg/kg on day 28. Details: dose 5 mg/kg. In a few lines:
(§4)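 PNX/109/TC (CH1) ovarian tumor fragments implanted subcutaneously in the flanks of nude mice. Once tumors were palpable, mice were randomized into 6 per treated group and 10 controls. Dosing was ip in arachis oil on days 0, 7, 14 and 21, at the MTD and two 2-fold dilutions, with tumor dimensions taken on days 0, 7, 14, 21 and 28. T/C is treated RTV over control RTV, with RTV relative to start volume.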

In experiment [6] the test system is Mus musculus. Briefly: Compound was evaluated for antitumor activity (RTV) in PNX/109/TC carcinoma Xenograft, at a dosage 10 mg/kg on day 14. Further details: dose 10 mg/kg. In a few lines:
(§5)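 PXN/109/TC (CH1) ovarian tumor fragments implanted subcutaneously in nude mice flanks; established palpable tumors, groups of 6 (controls 10). Dosed intraperitoneally as suspension in arachis oil on days 0, 7, 14, 21. Tumors measured days 0, 7, 14, 21, 28. RTV = 100(mean tumor volume at assessment)/(mean start volume).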

For experiment [7], the system named is Mus musculus. Briefly: Compound was evaluated for antitumor activity (T/C) in PNX/109/TC carcinoma Xenograft, at a dosage 10 mg/kg on day 7. Further details: dose 10 mg/kg. In a few lines: as §4
The subject of experiment [8] is Mus musculus. The experiment in a line: Compound was evaluated for antitumor activity (T/C) in HT1376 carcinoma Xenograft, at a dosage 12.5 mg/kg on day 21. Further details: dose 12.5 mg/kg. In a few lines: as §3
Experiment [9] deals with Mus musculus. Briefly: Compound was evaluated for antitumor activity (T/C) in HT1376 carcinoma Xenograft, at a dosage 6.25 mg/kg on day 14. Further details: dose 6.25 mg/kg. In a few lines:
as §1

In experiment [10] the test system is Mus musculus. The experiment in a line: Compound was evaluated for antitumor activity (RTV) in HT1376 carcinoma Xenograft, at a dosage 6.25 mg/kg on day 21. Details: dose 6.25 mg/kg. In a few lines:
as §2

For experiment [11], the system named is Mus musculus. The experiment in a line: Compound was evaluated for antitumor activity (T/C) in HT1376 carcinoma Xenograft, at a dosage 6.25 mg/kg on day 21. Details: dose 6.25 mg/kg. In a few lines:
as §1

The subject of experiment [12] is Mus musculus. The experiment in a line: Compound was evaluated for antitumor activity (RTV) in PNX/109/TC carcinoma Xenograft, at a dosage 20 mg/kg on day 28. Further details: dose 20 mg/kg. In a few lines:
as §5

For experiment [13], the system named is Mus musculus. Briefly: Compound was evaluated for antitumor activity (T/C) in PNX/109/TC carcinoma Xenograft, at a dosage 5 mg/kg on day 7. Further details: dose 5 mg/kg. In a few lines:
as §4

For experiment [14], the system named is Mus musculus. Briefly: Compound was evaluated for antitumor activity (RTV) in HT1376 carcinoma Xenograft, at a dosage 25 mg/kg on day 28. Details: dose 25 mg/kg. In a few lines:
as §2

Experiment [15] has as its system Mus musculus. Briefly: Compound was evaluated for antitumor activity (RTV) in HT1376 carcinoma Xenograft, at a dosage 6.25 mg/kg on day 28. Further details: dose 6.25 mg/kg. In a few lines: as §2
The subject of experiment [16] is Mus musculus. The experiment in a line: Compound was evaluated for antitumor activity (T/C) in PNX/109/TC carcinoma Xenograft, at a dosage 20 mg/kg on day 7. Further details: dose 20 mg/kg. In a few lines:
as §4

With “Acetato[2-(dimethylamino)methyl]phenyl-C,N]gold-(III)”, the T/C was found to be 0.6 in the experiment on Mus musculus [1]; 0.75 in the experiment with Mus musculus [3]; 1.08 in the experiment on Mus musculus [5]; 0.76 with Mus musculus [7]; 0.77 with Mus musculus [8]; 1.43 in the experiment on Mus musculus [9]. The values for the T/C in the experiment on Mus musculus [11], with Mus musculus [13] and with Mus musculus [16] were 1.07, 0.69 and 0.74, respectively. The RTV in the experiment on Mus musculus [2] was 258; in the experiment on Mus musculus [4], 682; in the experiment with Mus musculus [6], 316; with Mus musculus [10] it was 953; with Mus musculus [12], 481; in the experiment with Mus musculus [14], 870. The RTV with Mus musculus [15] came to 1670.

The values above are taken from ChEMBL document CHEMBL1129059, “Antitumor properties of some 2-[(dimethylamino)methyl]phenylgold(III) complexes” (J Med Chem, 1996).
